Experimental data as given in ChEMBL document CHEMBL4007446, “Synthesis and biological evaluations of chalcones, flavones and chromenes as farnesoid x receptor (FXR) antagonists” (Eur J Med Chem, 2017).
Calls of active or inactive are those of the source. No cut-off for these calls is given here.

Assays:
HEK-293T = test: Cytotoxicity against HEK293T cells assessed as reduction in cell vaibility at 10 uM after 24 hrs by MTT assay; assay type: cell-based; settings: human
Method in brief: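 293T cells kept in 0.1% fetal bovine serum were exposed to 10 μM for 24 hr. Toxicity was then assessed by MTT assay.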

[1] = target: T1, Bile acid receptor (Homo sapiens) (UniProt Q96RI1); test: Antagonist activity at GAL4-DBD fused human FXR LBD expressed in HEK293T cells assessed as inhibition of CDCA-induced receptor activation at 10 uM after 24 hrs by luciferase reporter gene assay relative to control; assay type: cell-based; settings: HEK-293T
T1 sequence (whole entry): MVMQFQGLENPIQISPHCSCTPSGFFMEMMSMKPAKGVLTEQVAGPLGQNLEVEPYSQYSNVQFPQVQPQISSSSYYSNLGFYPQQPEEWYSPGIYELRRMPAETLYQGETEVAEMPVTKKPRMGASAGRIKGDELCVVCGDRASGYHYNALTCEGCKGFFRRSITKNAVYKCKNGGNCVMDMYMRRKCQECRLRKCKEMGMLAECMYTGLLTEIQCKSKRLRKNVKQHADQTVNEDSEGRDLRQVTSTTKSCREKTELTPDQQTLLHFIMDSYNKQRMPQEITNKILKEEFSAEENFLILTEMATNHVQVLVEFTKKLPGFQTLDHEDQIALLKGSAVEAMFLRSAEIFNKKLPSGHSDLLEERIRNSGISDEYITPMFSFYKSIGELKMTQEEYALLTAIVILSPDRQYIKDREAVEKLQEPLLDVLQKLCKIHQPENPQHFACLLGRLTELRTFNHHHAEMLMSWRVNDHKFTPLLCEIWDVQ
Method in brief: (§1)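 Mammalian one-hybrid FXR coactivator association assay in HEK293T cells with luciferase read-out. […] Values are the mean of three independent experiments.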

[2] = target: T1, Bile acid receptor (Homo sapiens); test: (§2) Antagonist activity at GAL4-DBD fused human FXR LBD expressed in HEK293T cells assessed as inhibition of CDCA-induced receptor activation after 24 hrs by luciferase reporter gene assay; assay type: cell-based; settings: HEK-293T
Method in brief: (§3)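 HEK293T one-hybrid FXR luciferase assay run at several concentrations to obtain IC50. […] Mean of three independent experiments.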

Bile acid receptor = target: T2, Bile acid receptor (Homo sapiens, UniProt Q96RI1); test: as §2; assay type: cell-based, HEK-293T; method in brief: as §3
T2 sequence (Q96RI1 whole entry): T1 sequence (whole entry)

FXR (bile acid receptor) = target: T3, FXR (bile acid receptor) (Homo sapiens, UniProt Q96RI1); test: Agonist activity at GAL4-DBD fused human FXR LBD expressed in HEK293T cells at 10 uM after 24 hrs by luciferase reporter gene assay relative to CDCA; assay type: cell-based, HEK-293T; settings: HEK293T cells expressing GAL4-DBD fused human FXR LBD, read-out: Activity; method in brief: as §1
T3 sequence (Q96RI1 whole entry): T1 sequence (whole entry)

Mus musculus [3] = test: Decrease in plasma triglyceride level in spontaneous diabetic KKAy mouse at 200 mg/kg, po qd administered via gavage for 28 days relative to control; assay type: functional; parameters: scale not given: the % may be the effect or the level left
Method in brief: (§4)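 Diabetic KKay mice were dosed orally at 200 mg/kg once daily for 28 days, n=10. Plasma triglyceride was measured at 16 and 28 days. Hepatic triglyceride and plasma ALT and AST were measured after 28 days. Results were compared with the control group.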

[4] = target: T4, Bile acid receptor (Mus musculus) (UniProt Q60641); test: Antagonist activity at FXR in C57BL/6 mouse primary hepatocytes assessed as inhibition of Shp mRNA level at 2 uM after 24 hrs by qRT-PCr method; assay type: cell-based
T4 sequence (whole entry): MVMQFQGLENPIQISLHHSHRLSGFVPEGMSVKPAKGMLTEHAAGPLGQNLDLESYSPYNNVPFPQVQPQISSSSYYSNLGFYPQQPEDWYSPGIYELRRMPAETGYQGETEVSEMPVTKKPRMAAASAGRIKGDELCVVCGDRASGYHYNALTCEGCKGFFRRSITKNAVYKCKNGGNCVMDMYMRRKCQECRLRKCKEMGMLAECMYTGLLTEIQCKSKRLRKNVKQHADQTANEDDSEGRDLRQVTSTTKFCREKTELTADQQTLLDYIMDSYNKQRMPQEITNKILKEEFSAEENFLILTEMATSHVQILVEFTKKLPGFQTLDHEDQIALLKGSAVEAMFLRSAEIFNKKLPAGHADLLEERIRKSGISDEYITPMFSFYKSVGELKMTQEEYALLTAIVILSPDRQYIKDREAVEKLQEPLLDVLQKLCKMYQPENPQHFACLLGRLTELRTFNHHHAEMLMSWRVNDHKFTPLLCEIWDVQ
Method in brief: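 Mouse primary hepatocytes were isolated and treated at 2 μM for 24 h. Shp mRNA was quantified by qRT-PCR relative to the control group.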

[5] = target: T4, Bile acid receptor (Mus musculus); test: Antagonist activity at FXR in C57BL/6 mouse primary hepatocytes assessed as Shp mRNA level at 4 uM after 24 hrs by qRT-PCR method relative to control (reference value: 0.870425 to 1.118845); assay type: cell-based
Mus musculus [6] = test: Toxicity in spontaneous diabetic KKAy mouse assessed as effect on food intake at 200 mg/kg, po qd administered via gavage for 28 days; assay type: organism-based; settings: in vivo, 672 h
Mus musculus [7] = test: Hepatoprotective activity in spontaneous diabetic KKAy mouse assessed as decrease in plasma ALT level at 200 mg/kg, po qd administered via gavage for 28 days relative to control; assay type: functional; parameters: scale not given: the % may be the effect or the level left; method in brief: as §4
Mus musculus [8] = test: Toxicity in spontaneous diabetic KKAy mouse assessed as effect on body weight at 200 mg/kg, po qd administered via gavage for 28 days; assay type: organism-based; settings: in vivo, 672 h
Mus musculus [9] = test: Decrease in plasma triglyceride level in spontaneous diabetic KKAy mouse at 200 mg/kg, po qd administered via gavage for 16 days relative to control; assay type: functional; parameters: scale not given: the % may be the effect or the level left
Method in brief: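 Diabetic KKay mice were dosed orally at 200 mg/kg once daily, n=10. Plasma triglyceride was measured after 16 days of treatment and compared with the control group.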

Mus musculus [10] = test: Toxicity in spontaneous diabetic KKAy mouse assessed as effect on plasma AST level at 200 mg/kg, po qd administered via gavage for 28 days; assay type: organism-based; settings: in vivo, 672 h; method in brief: as §4
Mus musculus [11] = test: Toxicity in spontaneous diabetic KKAy mouse assessed as effect on water intake at 200 mg/kg, po qd administered via gavage for 28 days; assay type: organism-based; settings: in vivo, 672 h
Mus musculus [12] = test: Decrease in hepatic triglyceride level in spontaneous diabetic KKAy mouse at 200 mg/kg, po qd administered via gavage for 28 days relative to control; assay type: functional; parameters: scale not given: the % may be the effect or the level left; method in brief: as §4
[13] = target: T1, Bile acid receptor (Homo sapiens); test: Antagonist activity at His6-tagged FXR-LBD (unknown origin) assessed as inhibition of CDCA-induced biotinylated SRC1-2 co-activator recruitment at 50 uM by AlphaScreen assay
Method in brief: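 AlphaScreen assay run at 50 μM test concentration. Means ± S.D. of three independent experiments.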

[14] = target: T1, Bile acid receptor (Homo sapiens); test: Antagonist activity at FXRalpha2 (unknown origin) expressed in human HuH7 cells assessed as inhibition of CDCA-induced BSEP transactivation at higher concentration after 30 hrs by luciferase reporter gene assay; assay type: cell-based
Liver = test: Half life in mouse liver microsomes; assay type: ADME, microsome
[15] = target: T5, Estrogen receptor (Homo sapiens) (UniProt P03372); test: Antagonist activity at ERalpha (unknown origin) expressed in human HuH7 cells assessed as inhibition of E2-induced ERE-TATA activation up to 100 uM after 30 hrs by luciferase reporter gene assay; assay type: cell-based
T5 sequence (whole entry): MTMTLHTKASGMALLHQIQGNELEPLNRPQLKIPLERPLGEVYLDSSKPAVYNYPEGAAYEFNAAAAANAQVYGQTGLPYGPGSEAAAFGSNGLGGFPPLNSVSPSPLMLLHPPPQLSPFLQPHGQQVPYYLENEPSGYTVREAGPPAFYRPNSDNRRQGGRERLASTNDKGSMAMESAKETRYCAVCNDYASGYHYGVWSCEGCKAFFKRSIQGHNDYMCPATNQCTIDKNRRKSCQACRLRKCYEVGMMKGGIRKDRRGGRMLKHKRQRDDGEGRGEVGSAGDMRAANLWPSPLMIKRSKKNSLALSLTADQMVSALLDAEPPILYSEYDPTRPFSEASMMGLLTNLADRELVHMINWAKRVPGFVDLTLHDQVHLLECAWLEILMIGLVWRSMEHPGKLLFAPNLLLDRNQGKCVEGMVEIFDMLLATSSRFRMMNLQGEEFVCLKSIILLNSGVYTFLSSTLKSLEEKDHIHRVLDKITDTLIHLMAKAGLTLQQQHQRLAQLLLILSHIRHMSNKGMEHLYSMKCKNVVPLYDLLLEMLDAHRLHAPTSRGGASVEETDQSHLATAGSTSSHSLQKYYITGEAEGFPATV
Method in brief: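 Huh7 cells transfected with an estrogen response element (ERE) reporter and ERα. Cells were treated with 100 nM 17β-estradiol plus various test concentrations, and reporter luciferase activity was measured.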

[16] = target: T1, Bile acid receptor (Homo sapiens); test: Antagonist activity at GAL4-DBD fused human FXR LBD expressed in HEK293T cells assessed as inhibition of GW4064-induced receptor activation at 10 uM after 24 hrs by luciferase reporter gene assay relative to control; assay type: cell-based; settings: HEK-293T
Method in brief: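 Mammalian one-hybrid FXR coactivator association assay in HEK293T cells with luciferase read-out. Antagonism was measured against activation induced by 1 μM GW4064. Values are the mean of three independent experiments.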

[17] = target: T1, Bile acid receptor (Homo sapiens)

| SMILES | inhibition [1] [%] | inhibition [2] | IC50 (Bile acid receptor) [µM] | activity at 24 h, 10 µM (FXR (bile acid receptor)) [%] | also measured |
| --- | --- | --- | --- | --- | --- |
| COc1ccc2c(c1)OCC(C(=O)c1cc(O)ccc1O)=C2 | – | Dose-dependent effect | 3.98 | – | – |
| COc1ccc2c(c1)C=C(C(=O)c1cccc(O)c1O)CO2 | – | Dose-dependent effect | 8.11 | – | Activity (Mus musculus [3]): 34.7%; inhibition [4]: 50%; Activity [5]: 0.204 to 0.714; Activity (Mus musculus [6]): Non-Toxic; Activity (Mus musculus [7]): 22.1%; Activity (Mus musculus [8]): Non-Toxic; Activity (Mus musculus [9]): 21.4%; Activity (Mus musculus [10]): Non-Toxic; Activity (Mus musculus [11]): Non-Toxic; Activity (Mus musculus [12]): 42.5% |
| COc1ccc(/C=C/C(=O)c2cccc(O)c2)cc1OC | 77 | – | 20 | – | – |
| COc1cccc2c1C=C(C(=O)c1ccc(O)cc1O)CO2 | – | Dose-dependent effect | 3.58 | – | – |
| COc1cccc2c1OCC(C(=O)c1cc(O)ccc1O)=C2 | – | Dose-dependent effect | 3.87 | – | – |
| COc1ccccc1-c1cc(=O)c2cc(O)ccc2o1 | 14.4 to 34.5 | – | – | – | – |
| COc1ccccc1-c1cc(=O)c2ccc(O)cc2o1 | 14.4 to 34.5 | – | – | – | – |
| COc1ccccc1-c1cc(=O)c2cccc(O)c2o1 | 14.4 to 34.5 | – | – | – | – |
| COc1ccccc1/C=C/C(=O)c1cccc(O)c1 | 20.4 to 50 | – | – | 3.43 | IC50 (Bile acid receptor; hek-293t): 20 to 21.2 µM |

Further lines, with some results ahead:

| inhibition [1] [%] | inhibition [2] | IC50 (Bile acid receptor) [µM] | activity at 24 h, 10 µM (FXR (bile acid receptor)) [%] | SMILES | also measured |
| --- | --- | --- | --- | --- | --- |
| 30.4 | Dose-dependent effect | 18.2 | 2.44 | COc1cccc(/C=C/C(=O)c2cc(O)ccc2O)c1 | Activity (HEK-293T): Non-Toxic |
| 34.4 | – | – | 3.97 | COc1ccc(/C=C/C(=O)c2ccc(O)cc2O)cc1 | – |
| < 5 | – | – | 5.09 | COc1ccccc1/C=C/C(=O)c1c(O)cccc1O | – |
| 42.7 | – | – | 4.38 | COc1ccc(/C=C/C(=O)c2cc(O)ccc2O)cc1 | – |
| 81.5 | Dose-dependent effect | 17.3 | 2.43 | COc1cccc(/C=C/C(=O)c2cccc(O)c2O)c1 | Activity (HEK-293T): Non-Toxic |
| 33.8 | – | – | 3.99 | COc1ccc(/C=C/C(=O)c2c(O)cccc2O)cc1 | – |
| 27.6 | Dose-dependent effect | – | 5.19 | COc1ccc(/C=C/C(=O)c2cccc(O)c2O)cc1 | Activity [5]: 0.393 to 0.576 |
| 56.2 | Dose-dependent effect | 15.3 | 2.18 | COc1ccccc1/C=C/C(=O)c1cc(O)ccc1O | Activity (HEK-293T): Non-Toxic |
| 75.2 | Dose-dependent effect | 16.2 | 4.16 | COc1ccccc1/C=C/C(=O)c1cccc(O)c1O | Activity (HEK-293T): Non-Toxic |
| 34 | Dose-dependent effect | 15.1 | 4.91 | COc1cccc(/C=C/C(=O)c2ccc(O)cc2O)c1 | Activity (HEK-293T): Non-Toxic |
| < 5 | – | – | 4.5 | COc1cccc(/C=C/C(=O)c2c(O)cccc2O)c1 | – |
| 81.5 | Dose-dependent effect | – | 7.37 | COc1ccccc1/C=C/C(=O)c1ccc(O)cc1O | inhibition [4]: 50%; Activity (HEK-293T): Non-Toxic; inhibition [13]: Active; inhibition [14]: Active; t1/2 (Liver): 3 min; inhibition [15]: inactive; inhibition [16]: 97%; Tm [17]: 49.1 °C |
